Test results from ChEMBL document CHEMBL1134675, “17 alpha-O-(aminoalkyl)oxime derivatives of 3 beta,14 beta-dihydroxy-5 beta-androstane and 3 beta-hydroxy-14-oxoseco-D-5 beta-androstane as inhibitors of Na(+),K(+)-ATPase at the digitalis receptor” (J Med Chem, 2001).
pEC50, pIC50: −log10 of the molar value.

Key:
Cavia porcellus = organism: Cavia porcellus; experiment: In vitro increase in contractile force of the guine pig atrium.; type: functional, organism-based; details: Cardiac atrium
Method in brief: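 Left atria from male guinea pigs (300-500 g) in organ baths of bicarbonate salt solution with glucose and sucrose, 95% O2/5% CO2, 32 °C, 500 mg resting tension. Field-stimulated at 1 Hz (1 ms, twice threshold voltage). After 60 min equilibration, cumulative concentrations added, each held until maximal response or arrhythmia. Read-out: maximal increase in contractile force; EC50 from concentration–response curves.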

[1] = target: Sodium/potassium-transporting ATPase; experiment: Binding affinity towards Na+,K+ -ATPase isolated from dog kidney.; type: protein-complex assay, Canis lupus familiaris
Method in brief: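 Displacement of specific [3H]ouabain binding from the Na+,K+-ATPase receptor, enzyme isolated from dog kidney and purified per Jørgensen. Means of two to three separate experiments in duplicate.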

Row | Compound | pEC50 (Cavia porcellus) | pIC50 [1]
1 | C[C@]12CC[C@H](O)C[C@H]1CC[C@@H]1[C@@H]2CC[C@]2(C)[C@H](C/C=N/OCCN)CC[C@]12O | 5.46 | 7.30
2 | C[C@]12CC[C@H](O)C[C@H]1CC[C@@H]1[C@@H]2CC[C@]2(C)[C@H](/C=N/OCCN)CC[C@]12O |  | 6.40
3 | C[C@]12CC[C@H](O)C[C@H]1CC[C@@H]1[C@@H]2CC[C@]2(C)[C@H](C/C=N/OCCCN)CC[C@]12O |  | 6.70
4 | C[C@]12CC[C@H](O)C[C@H]1CC[C@@H]1[C@@H]2CC[C@]2(C)[C@H](/C=N/OCCCCN)CC[C@]12O |  | 6.00
5 | CC[C@@H](C/C=N/OCCN(C)C)[C@@]1(C)CCC2C(CC[C@@H]3C[C@@H](O)CC[C@]23C)C1=O (stereo not given in full) | 5.70 | 7.00
6 | CCC[C@@H](C/C=N/OCCN)[C@@]1(C)CCC2C(CC[C@@H]3C[C@@H](O)CC[C@]23C)C1=O (stereo not given in full) | 5.25 | 6.70
7 | CC[C@@H](C/C=N/OCCN)[C@@]1(C)CCC2C(CC[C@@H]3C[C@@H](O)CC[C@]23C)C1=O (stereo not given in full) | 5.82 | 7.40
8 | C[C@@H](C/C=N/OCCN)[C@@]1(C)CCC2C(CC[C@@H]3C[C@@H](O)CC[C@]23C)C1=O (stereo not given in full) |  | 7.00
9 | CC[C@@H](/C=N/OCCN(C)C)[C@@]1(C)CCC2C(CC[C@H]3C[C@@H](O)CC[C@]23C)C1=O (stereo not given in full) |  | 6.30
10 | C[C@]12CC[C@H](O)C[C@H]1CC[C@@H]1[C@@H]2CC[C@]2(C)[C@@H](C3=CC(=O)OC3)CC[C@]12O [DIGITOXIGENIN] | 6.24 | 
11 | CN(C)CCO/N=C/[C@@H]1CC[C@]2(O)[C@@H]3CC[C@@H]4C[C@@H](O)CC[C@]4(C)[C@H]3CC[C@]12C |  | 5.80
12 | C[C@@H](C/C=N/OCCN(C)C)[C@@]1(C)CCC2C(CC[C@@H]3C[C@@H](O)CC[C@]23C)C1=O (stereo not given in full) | 5.52 | 6.89
13 | CC[C@@H](C/C=N/OCCN)[C@@]1(C)CCC2C(CC[C@H]3C[C@@H](O)CC[C@]23C)C1=O (stereo not given in full) |  | 6.80
14 | CC[C@H](C/C=N/OCCN(C)C)[C@@]1(C)CCC2C(CC[C@@H]3C[C@@H](O)CC[C@]23C)C1=O (stereo not given in full) |  | 6.10
15 | CC[C@@H](C/C=N/OCCN(C)C)[C@@]1(C)CCC2C(CC[C@H]3C[C@@H](O)CC[C@]23C)C1=O (stereo not given in full) |  | 6.60
16 | C[C@]12CC[C@H](O)C[C@H]1CC[C@@H]1[C@@H]2CC[C@]2(C)[C@H](C/C=N/OCCCCN)CC[C@]12O |  | 6.10
17 | CC[C@H](/C=N/OCCN(C)C)[C@@]1(C)CCC2C(CC[C@@H]3C[C@@H](O)CC[C@]23C)C1=O (stereo not given in full) |  | 5.40
18 | CN(C)CCO/N=C/C[C@@H]1CC[C@]2(O)[C@@H]3CC[C@@H]4C[C@@H](O)CC[C@]4(C)[C@H]3CC[C@]12C |  | 6.60
19 | C[C@]12CC[C@H](O)C[C@H]1CC[C@@H]1[C@@H]2CC[C@]2(C)[C@H](/C=N/OCCCN)CC[C@]12O | 4.74 | 6.40
